Test results: ChEMBL document CHEMBL4342411, “Novel multitarget 5-arylidenehydantoins with arylpiperazinealkyl fragment: Pharmacological evaluation and investigation of cytotoxicity and metabolic stability” (Bioorg Med Chem, 2019)
pIC50, pKi: −log10 of the molar value.

Experiments:
[1] = biological target: 5-hydroxytryptamine receptor 2A (Homo sapiens) (UniProt P28223); details: HEK293, at 1 µM
[2] = biological target: 5-hydroxytryptamine receptor 6 (Homo sapiens) (UniProt P50406); assay: Displacement of [3H]-LSD from human recombinant 5-HT6 receptor expressed in CHO cells at 10^-6 M incubated for 60 mins by microbeta2 scintillation counter relative to control; format: cell-based
5-hydroxytryptamine receptor 6 (Homo sapiens), sequence (P50406 whole entry): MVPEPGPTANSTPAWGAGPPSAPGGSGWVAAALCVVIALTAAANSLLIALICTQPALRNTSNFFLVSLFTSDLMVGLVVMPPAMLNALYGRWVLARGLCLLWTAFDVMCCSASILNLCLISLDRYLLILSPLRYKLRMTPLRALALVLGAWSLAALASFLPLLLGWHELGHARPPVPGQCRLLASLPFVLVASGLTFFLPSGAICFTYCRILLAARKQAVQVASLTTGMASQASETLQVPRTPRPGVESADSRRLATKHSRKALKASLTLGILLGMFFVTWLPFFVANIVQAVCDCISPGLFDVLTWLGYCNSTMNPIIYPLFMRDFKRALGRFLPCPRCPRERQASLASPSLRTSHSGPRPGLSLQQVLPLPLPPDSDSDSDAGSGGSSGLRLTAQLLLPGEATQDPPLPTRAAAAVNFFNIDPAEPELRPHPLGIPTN
Summary of the method: (§1)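 Radioligand displacement from recombinant human receptor membranes, tested at two final concentrations (10^-6 and 10^-7 M), with scintillation counting. Results were expressed as percent inhibition of specific binding.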

[3] = biological target: 5-hydroxytryptamine receptor 2A (Homo sapiens) (UniProt P28223); details: HEK293, at 0.1 µM
[4] = biological target: 3',5'-cyclic-AMP phosphodiesterase 4B (Homo sapiens) (UniProt Q07343); assay: Inhibition of human recombinant full length N-terminal GST-tagged PDE4B1 expressed in baculovirus infected Sf9 cells at 10^-5 M using cAMP as substrate incubated for 20 mins followed by substrate addition by luciferase assay relative to control
3',5'-cyclic-AMP phosphodiesterase 4B (Homo sapiens), sequence (Q07343 whole entry): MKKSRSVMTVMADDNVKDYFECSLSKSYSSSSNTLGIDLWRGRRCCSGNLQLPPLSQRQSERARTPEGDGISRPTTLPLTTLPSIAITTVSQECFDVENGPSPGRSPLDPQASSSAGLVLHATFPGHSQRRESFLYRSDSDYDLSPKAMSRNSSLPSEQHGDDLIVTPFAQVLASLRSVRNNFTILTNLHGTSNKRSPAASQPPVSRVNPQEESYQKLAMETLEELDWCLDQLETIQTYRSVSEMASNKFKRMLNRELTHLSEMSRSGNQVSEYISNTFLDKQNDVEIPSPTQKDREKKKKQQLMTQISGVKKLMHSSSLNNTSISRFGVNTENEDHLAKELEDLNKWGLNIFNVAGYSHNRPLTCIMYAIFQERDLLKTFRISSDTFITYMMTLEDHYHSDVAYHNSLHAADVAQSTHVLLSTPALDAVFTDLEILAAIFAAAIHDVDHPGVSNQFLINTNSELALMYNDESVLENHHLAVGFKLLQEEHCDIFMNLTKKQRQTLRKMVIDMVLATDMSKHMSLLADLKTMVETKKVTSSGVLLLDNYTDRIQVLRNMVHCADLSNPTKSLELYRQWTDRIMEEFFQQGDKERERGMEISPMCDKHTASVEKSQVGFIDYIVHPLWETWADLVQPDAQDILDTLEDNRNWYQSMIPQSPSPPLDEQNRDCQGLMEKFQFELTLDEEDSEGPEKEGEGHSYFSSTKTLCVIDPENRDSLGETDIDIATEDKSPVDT

[5] = biological target: 5-hydroxytryptamine receptor 6 (Homo sapiens) (UniProt P50406); assay: Displacement of [3H]-LSD from human recombinant 5-HT6 receptor expressed in CHO cells at 10^-7 M incubated for 60 mins by microbeta2 scintillation counter relative to control; format: cell-based
Summary of the method: as §1

[6] = biological target: T1, 5-hydroxytryptamine receptor 7 (Homo sapiens, UniProt P34969); assay: biochemical; format: cell-based, CHO
T1 sequence (P34969 whole entry): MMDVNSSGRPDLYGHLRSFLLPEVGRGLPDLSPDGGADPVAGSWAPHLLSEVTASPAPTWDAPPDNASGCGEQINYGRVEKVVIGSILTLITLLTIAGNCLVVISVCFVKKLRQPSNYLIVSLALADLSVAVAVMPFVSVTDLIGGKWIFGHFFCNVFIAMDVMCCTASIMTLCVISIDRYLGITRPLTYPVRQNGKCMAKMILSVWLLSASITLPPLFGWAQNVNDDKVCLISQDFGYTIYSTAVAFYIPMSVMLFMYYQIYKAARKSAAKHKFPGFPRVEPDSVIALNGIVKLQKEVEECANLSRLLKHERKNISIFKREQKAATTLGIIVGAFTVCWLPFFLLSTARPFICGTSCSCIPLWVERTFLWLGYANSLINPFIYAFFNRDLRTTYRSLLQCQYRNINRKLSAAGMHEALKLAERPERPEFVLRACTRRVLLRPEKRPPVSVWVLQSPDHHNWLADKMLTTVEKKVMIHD

[7] = biological target: T2, 5-hydroxytryptamine receptor 1A (Homo sapiens, UniProt P08908); assay: Displacement of [3H]-8-OH-DPAT from human recombinant 5-HT1A receptor expressed in HEK293 cells incubated for 60 mins by microbeta2 scintillation counter; format: cell-based
T2 sequence (P08908 whole entry): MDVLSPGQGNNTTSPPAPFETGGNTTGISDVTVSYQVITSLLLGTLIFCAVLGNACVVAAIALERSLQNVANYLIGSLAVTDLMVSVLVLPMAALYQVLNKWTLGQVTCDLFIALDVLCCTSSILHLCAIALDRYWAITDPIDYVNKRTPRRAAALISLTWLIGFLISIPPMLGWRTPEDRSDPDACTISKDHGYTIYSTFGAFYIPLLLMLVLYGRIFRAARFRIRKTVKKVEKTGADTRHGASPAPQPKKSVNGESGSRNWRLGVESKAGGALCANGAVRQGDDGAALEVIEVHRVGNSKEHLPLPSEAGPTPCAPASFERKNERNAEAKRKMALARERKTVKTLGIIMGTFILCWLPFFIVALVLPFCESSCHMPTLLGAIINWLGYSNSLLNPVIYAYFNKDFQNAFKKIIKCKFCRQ

[8] = in vitro; details: CD1, mouse
[9] = test system: HaCaT; assay: Cytotoxicity against human HaCaT cells assessed as growth inhibition measured after 72 hrs by MTT assay; format: cell-based
Summary of the method: (§2)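 Cells were seeded at 1 × 10^4 per well: SW480 in MEM, PC3 in RPMI 1640, HaCaT in DMEM high glucose, each with 10% FBS. Compounds were added at 10–140 µM and incubated for 72 h. MTT was then added at 0.5 mg/mL in serum-free medium for 4 h at 37 °C. Formazan was dissolved in DMSO/isopropanol (1:1) and read at 570 nm. IC50 was given in µM; untreated cells served as control.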

[10] = test system: PC-3; assay: Cytotoxicity against human PC3 cells assessed as growth inhibition measured after 72 hrs by MTT assay; format: functional, cell-based; details: PC-3, 72 h
Summary of the method: as §2

[11] = test system: SW480; assay: Cytotoxicity against human SW480 cells assessed as growth inhibition measured after 72 hrs by MTT assay; format: functional, cell-based; details: SW480, 72 h
Summary of the method: as §2

[12] = biological target: 3',5'-cyclic-AMP phosphodiesterase 4B (Homo sapiens) (UniProt Q07343); details: Sf9, 10^-5.5 M
[13] = biological target: T1, 5-hydroxytryptamine receptor 7; assay: Antagonist activity at human recombinant 5-HT7 receptor expressed in CHOK1 cells measured after 60 mins in the presence of serotonin by LANCE TR-FRET assay relative to control; format: cell-based
[14] = test system: Mus musculus; assay: Antidepressant activity in Swiss albino mouse assessed as decrease in immobility time at 0.625 mg/kg, ip measured after 60 mins by forced swim test relative to control; format: functional; design: scale not given: the % may be the effect or the level left
Summary of the method: (§3)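 Male Swiss albino mice (22–26 g), 7–10 per dose, were dosed ip in 1% Tween 80 at 10 ml/kg 60 min before the test. In the Porsolt test, each mouse was placed for 6 min in a cylinder with 6 cm of water at 23–25 °C. Immobility was scored over the last 4 min and compared with vehicle controls by ANOVA/Bonferroni.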

[15] = biological target: T3, 5-hydroxytryptamine receptor 1A (Homo sapiens) (UniProt P08908); assay: Antagonist activity at human recombinant 5-HT1A receptor expressed in CHOK1 cells assessed as equilibrium binding constant incubated for 25 mins followed by addition of methiothepin by microbeta2 scintillation counter; format: cell-based; details: in the assay text read “serotonin” for “methiothepin”
T3 sequence (whole entry): T2 sequence (P08908 whole entry)
Summary of the method: (§4)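 Aequorin Ca2+ assay in antagonist mode in CHO-K1 cells expressing human 5-HT1A, Gα16 and mitochondrial aequorin, loaded with 5 μM coelenterazine h. Cells were injected onto the compounds (8–10 concentrations) and incubated for 25 min.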

[16] = biological target: T2, 5-hydroxytryptamine receptor 1A; assay: Antagonist activity at human recombinant 5-HT1A receptor expressed in CHOK1 cells incubated for 25 mins followed by addition of methiothepin by microbeta2 scintillation counter; format: cell-based; details: for pIC50: in the assay text read “serotonin” for “methiothepin”, read-out: IC50
Summary of the method: as §4

[17] = Selectivity index, ratio of IC50 for human HaCaT cells to IC50 for human SW480 cells
[18] = biological target: T1, 5-hydroxytryptamine receptor 7; assay: Agonist activity at human recombinant 5-HT7 receptor expressed in CHOK1 cells by LANCE TR-FRET assay relative to control; format: cell-based
Summary of the method: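 cAMP assay in CHO-K1 cells expressing human 5-HT7 […], at 2x10^5 cells/ml in HBSS with 5 mM HEPES, IBMX and 0.1% BSA, pH 7.4. Cells were stimulated with the compounds (8 concentrations) for 60 min at room temperature. cAMP was read by LANCE Ultra TR-FRET after 1 h with tracer and antibody. EC50 was obtained by nonlinear regression.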

[19] = biological target: T1, 5-hydroxytryptamine receptor 7; assay: Antagonist activity at human recombinant 5-HT7 receptor expressed in CHOK1 cells measured after 60 mins in the presence of serotonin by LANCE TR-FRET assay; format: cell-based
[20] = test system: Mus musculus; assay: Effect on locomotor activity in Swiss albino mouse at 0.625 mg/kg, ip; format: ADME, organism-based; details: in vivo
Summary of the method: (§5)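 Male Swiss albino mice were dosed ip in 1% Tween 80 at 10 ml/kg 60 min before testing. Each mouse was placed individually in a cage in a photobeam activity monitor. Ambulation crossings were counted from 2 to 6 min.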

[21] = biological target: T3, 5-hydroxytryptamine receptor 1A (Homo sapiens); assay: Antagonist activity at human recombinant 5-HT1A receptor expressed in CHOK1 cells incubated for 25 mins followed by addition of […] by microbeta2 scintillation counter relative to control; format: cell-based
Summary of the method: as §4

[22] = biological target: T1, 5-hydroxytryptamine receptor 7; assay: Antagonist activity at human recombinant 5-HT7 receptor expressed in CHOK1 cells assessed as equilibrium binding constant measured after 60 mins in the presence of serotonin by LANCE TR-FRET assay; format: cell-based
[23] = Selectivity index, ratio of IC50 for human HaCaT cells for human PC3 cells; format: toxicity; details: HaCaT cells versus PC3 cells, read-out: Ratio IC50
[24] = biological target: T3, 5-hydroxytryptamine receptor 1A (Homo sapiens); assay: Agonist activity at human recombinant 5-HT1A receptor expressed in CHOK1 cells measured after 1 hr by microbeta2 scintillation counter relative to control; format: cell-based
Summary of the method: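 Aequorin Ca2+ assay in CHO-K1 cells coexpressing mitochondrial aequorin, human 5-HT1A and Gα16. Thawed cells were loaded with coelenterazine h (5 μM final) for 16 h at 16 °C in the dark with agitation, then diluted to 5000 cells/ml. After 1 h they were injected onto the compounds (8–10 concentrations) and luminescence was recorded for 30 s.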

[25] = in vitro; details: CD1, mouse, liver microsomes
[26] = Metabolic stability in mouse liver microsomes assessed as metabolite formation measured after 30 mins in the presence of NADPH by LC-MS/MS analysis; format: ADME, Microsome; details: 0.5 h
Summary of the method: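 Compound (20 µM final) was preincubated with mouse liver microsomes (0.4 mg/mL) in 100 mM potassium phosphate, pH 7.4, at 37 °C for 15 min. The reaction was started with an NADPH-regenerating system and sampled at 5, 15 and 30 min. Levallorphan internal standard was added, the reaction was stopped with perchloric acid, and samples were analysed by LC-MS/MS. No-NADPH incubations served as negative controls.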

[27] = test system: Mus musculus; assay: Antidepressant activity in Swiss albino mouse assessed as decrease in immobility time at 0.625 to 2.5 mg/kg, ip measured after 60 mins by forced swim test relative to control; format: functional; design: scale not given: the % may be the effect or the level left
Summary of the method: as §3

[28] = test system: Mus musculus; assay: Effect on locomotor activity in Swiss albino mouse at 0.625 to 2.5 mg/kg, ip; format: ADME, organism-based; details: in vivo
Summary of the method: as §5

5-hydroxytryptamine receptor 2A (Homo sapiens), sequence (P28223 whole entry): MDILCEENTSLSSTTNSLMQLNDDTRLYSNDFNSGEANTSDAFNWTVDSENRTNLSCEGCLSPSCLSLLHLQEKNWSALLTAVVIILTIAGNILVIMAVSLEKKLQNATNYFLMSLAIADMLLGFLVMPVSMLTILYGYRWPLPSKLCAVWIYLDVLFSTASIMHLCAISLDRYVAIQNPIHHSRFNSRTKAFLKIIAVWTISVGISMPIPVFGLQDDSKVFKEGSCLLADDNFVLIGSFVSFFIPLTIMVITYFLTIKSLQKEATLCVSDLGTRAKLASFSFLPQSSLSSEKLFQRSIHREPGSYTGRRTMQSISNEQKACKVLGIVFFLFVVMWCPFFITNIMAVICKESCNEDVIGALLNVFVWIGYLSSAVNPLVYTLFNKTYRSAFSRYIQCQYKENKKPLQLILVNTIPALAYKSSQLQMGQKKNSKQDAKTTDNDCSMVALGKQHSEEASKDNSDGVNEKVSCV

SMILES	inhibition [1]	inhibition [2]	inhibition [3]	inhibition [4]	inhibition [5]	pKi [6]	pKi [7]	other results
COc1ccc(/C=C2\NC(=O)N(CCCN3CCN(c4ncccn4)CC3)C2=O)cc1OC	78%	15%	23%	1%	8%	7.13	7.92	–
COc1ccc(/C=C2\NC(=O)N(CCCN3CCN(c4cccc(Cl)c4Cl)CC3)C2=O)cc1OC	97%	72%	61%	5%	0%	7.66	7.28	–
COc1ccc(/C=C2\NC(=O)N(CCCN3CCN(c4ncccn4)CC3)C2=O)cc1OC1CCCC1	89%	23%	33%	9%	0%	< 6.00	7.07	–
CC(C)NCC(O)COc1cccc2ccccc12 (stereo unspecified) [PROPRANOLOL]	–	–	–	–	–	–	–	half-life ([8]; microsomes): 84.5 min
COc1ccc(/C=C2\NC(=O)N(CCCCN3CCN(c4ccccc4OC)CC3)C2=O)cc1OC	87%	9%	31%	8%	0%	7.80	8.15	–
COc1cccc2c1C(=O)c1c(O)c3c(c(O)c1C2=O)C[C@@](O)(C(=O)CO)C[C@@H]3O[C@H]1C[C@H](N)[C@H](O)[C@H](C)O1 [DOXORUBICIN]	–	–	–	–	–	–	–	pIC50 [9]: 6.63; pIC50 [10]: 6.23; pIC50 [11]: 6.54
COc1ccc(C2CNC(=O)C2)cc1OC1CCCC1 (stereo unspecified)	–	–	–	–	–	–	–	inhibition [12]: 84%
COc1ccc(/C=C2\NC(=O)N(CCCN3CCN(c4cccc(Cl)c4Cl)CC3)C2=O)cc1OC1CCCC1	96%	70%	27%	3%	0%	6.42	< 6.00	–
CC1CCN(CC[C@H]2CCCN2S(=O)(=O)c2cccc(O)c2)CC1	–	–	–	–	–	–	–	Emax [13]: 8%
COc1ccc(/C=C2\NC(=O)N(CCCCN3CCN(c4cccc(Cl)c4Cl)CC3)C2=O)cc1OC1CCCC1	90%	34%	39%	3%	8%	6.90	6.88	–
COc1ccc(/C=C2\NC(=O)N(CCCCN3CCN(c4cccc(Cl)c4Cl)CC3)C2=O)cc1OC	98%	82%	82%	5%	6%	9.10	9.70	Activity [14]: 27%; Kb [15]: 0.0013 µM; pIC50 [9]: 3.53; pIC50 [16]: 7.41; Ratio IC50 [17]: 1.16; Emax [18]: 13%; pIC50 [10]: 3.64; Emax [13]: 37%; pIC50 [19]: 6.79; Activity [20]: Non-Toxic; Emax [21]: 15%; Kb [22]: 0.0543 µM; pIC50 [11]: 3.59; selectivity ratio [23]: 1.31; Emax [24]: 12%
COc1ccc(/C=C2\NC(=O)N(CCCN3CCN(c4ccccc4OC)CC3)C2=O)cc1OC	83%	0%	25%	9%	0%	7.38	7.89	–

More lines, main results first:

inhibition [1]	inhibition [2]	inhibition [3]	inhibition [4]	inhibition [5]	pKi [6]	pKi [7]	SMILES	other results
96%	13%	44%	3%	0%	8.22	7.43	COc1ccc(/C=C2\NC(=O)N(CCCN3CCN(c4ccccc4OC)CC3)C2=O)cc1OC1CCCC1	–
–	99%	–	–	99%	–	–	CSc1ccc2c(c1)C(N1CCN(C)CC1)Cc1ccccc1S2 (stereo unspecified)	–
41%	0%	0%	14%	0%	6.03	7.35	COc1ccc(/C=C2\NC(=O)N(CCCCN3CCN(c4ncccn4)CC3)C2=O)cc1OC	–
78%	8%	19%	10%	0%	6.53	7.19	COc1ccc(/C=C2\NC(=O)N(CCCCN3CCN(c4ncccn4)CC3)C2=O)cc1OC1CCCC1	–
95%	5%	50%	14%	0%	9.00	9.00	COc1ccc(/C=C2\NC(=O)N(CCCCN3CCN(c4ccccc4OC)CC3)C2=O)cc1OC1CCCC1	microsomal CLint [25]: 136 µL/min/mg; Kb [15]: 0.0017 µM; pIC50 [9]: 3.82; half-life ([8]; liver microsomes): 12.8 min; pIC50 [16]: 7.27; IC50 ([16]; read-out: pIC50 (converted)): 0.0617 µM; Drug metabolism [26]: Metabolite_Detected; Ratio IC50 [17]: 0.81; Emax [18]: 14%; pIC50 [10]: 3.59; Emax [13]: 33%; pIC50 [19]: 6.66; Activity [27]: 30%; Emax [21]: 3%; Activity [28]: Non-Toxic; Kb [22]: 0.073 µM; pIC50 [11]: 3.73; selectivity ratio [23]: 0.59; Emax [24]: 6%
